Screens from PubChem BioAssay.
CHT inh: inhibitors of human choline transporter CHT; High affinity choline transporter 1 (Homo sapiens), Q9GZV3; AID 488975, 2010; 310,000 tested, 0.86% active; CHT-expressing cells, membrane potential dye, choline response; stronger effect = lower value; B-score at 10 µM;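 active means B-score over 3 SD under the library average, and starting fluorescence ratio not unusually high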;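 further: choline stimulus applied at its EC90 after an EC20 pre-addition; B-score computed on integrated fluorescence ratio after choline addition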
CHT PAM: CHT positive allosteric modulators, primary screen, cell-based, membrane potential dye, choline EC20; High affinity choline transporter 1 (Homo sapiens), Q9GZV3; CHT-expressing cells; stronger effect = higher value; LV-AA mutant CHT in HEK293 cells; B-score at 10 µM; 310,000 tested, 0.49% active; AID 488977, 2010;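 active means initial fluorescence not abnormally high and integrated response B-score, plate-corrected, over 3 SD above library mean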
Rad51 HR inh: human RAD51 strand exchange inhibitors, primary screen, biochemical, fluorescence; inhibition, % at 10 µM; 200,000 tested, 0.085% active; AID 1385, 2008; hRad51 DNA strand exchange, fluorescence dequenching; DNA repair protein RAD51 homolog 1 (Homo sapiens), Q06609;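 active means inhibition above 40% at the single screening dose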;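 further: 0% = DMSO control wells and 100% = blanks with heterologous ssDNA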
Target sequence (Q06609 whole entry, looked up): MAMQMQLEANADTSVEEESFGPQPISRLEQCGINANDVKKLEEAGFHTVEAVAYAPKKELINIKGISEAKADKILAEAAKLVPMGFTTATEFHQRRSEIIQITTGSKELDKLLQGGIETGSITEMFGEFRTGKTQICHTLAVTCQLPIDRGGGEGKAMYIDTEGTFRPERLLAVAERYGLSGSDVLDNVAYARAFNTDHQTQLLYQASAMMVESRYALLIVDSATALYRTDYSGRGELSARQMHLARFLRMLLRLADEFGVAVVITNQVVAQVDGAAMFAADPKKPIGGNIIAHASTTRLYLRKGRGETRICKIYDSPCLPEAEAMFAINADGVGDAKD
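material = hRad51 filaments on single-stranded DNA | reagent = Donor/quencher-labelled 47-bp dsDNA substrate | compound = 10 µM final, single point | schedule = strand-exchange reaction 15 min at room temperature | measured by = fluorescein emission 520 nm, excitation 485 nm | read-out basis = % inhibition versus plate control and blank means | benchmarks = plate controls and plate blanks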
KCC2 mod: KCC2 cotransporter modulators, thallium flux, primary screen, cell-based, HEK293 KCC2, FluoZin-2 fluorescence, MLSMR | Solute carrier family 12 member 5 (Homo sapiens), Q9H2X9 | KCC2 cells, thallium flux FluoZin-2 fluorescence | B-score of Tl+ flux slope (higher = more flux/activation; lower = inhibition) at 10 µM | 190,000 tested, 2.2% active;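 active means thallium flux slope and its plate-corrected score both differing from the plate sample mean at a set confidence after two filtering rounds, in either direction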;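 further: slope of fluorescence scaled to starting intensity during 10 to 20 s after thallium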
CHT block conf: CHT inhibitors, confirmation, cell-based, membrane potential dye, duplicate; CHT activity remaining % of control (stronger effect = lower value), % at 10 µM; AID 493221, 2011; CHT-expressing cells, choline membrane potential dye; LV-to-AA substituted CHT, HEK293 cells; 2,400 tested, 70% active; shares compounds with CHT inh;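 active means choline transporter activity left, mean of duplicates at 10 µM, below buffer-only control mean minus 3 SD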;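 further: depolarization triggered by choline at its EC90 following an EC20 pre-addition; 0% = hemicholinium-3 full block and 100% = buffer-only control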
HEK293 MPD ctr: membrane potential effects in parental HEK293, counter-screen for CHT inhibitor project, cell-based, membrane potential dye; membrane potential ratio readout (active if shifted either direction beyond buffer ±3SD; no single direction) at 10 µM; choline response; active = decrease or increase beyond buffer ±3SD; shares compounds with CHT inh; 2,400 tested, 4% active;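 further: parental cells lack the transporter so any hit is non-specific; ratio is peak minus trough fluorescence over baseline after EC90 choline challenge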
* hit, by the source's call; i = inactive; . = not tested or not shown. Most compounds without a hit are left out; they make up all but 2.6% or so of the library.

SMILES	CHT inh	CHT PAM	Rad51 HR inh	KCC2 mod	CHT block conf	HEK293 MPD ctr
COc1ccc(Cl)cc1NC(=O)CSc1nnc(-c2ccco2)o1	i	i	.	.	.	.
C=CC[C@H]1CC(Cc2ccccc2)=C[C@H](CC=C)N1	-8.64*	i	1.1	-0.219	-13.2%*	-17*
Cc1cc(N(CCO)CCO)ccc1N=Nc1cc(F)ccc1F	-5.43*	i	3.8	-0.428	56.0%*	i
CCn1cc(C(=O)NCCCN2CCC(C)CC2)c(=O)c2cc(S(=O)(=O)N(C)C3CCCCC3)ccc21	-6.49*	i	.	.	38.7%*	i
CC(C)NCC(O)c1ccc(O)c(O)c1 (stereo unspecified)	-6.43*	i	.	.	30.2%*	i
Cc1ccc(S(=O)(=O)/N=C2\C=C(Nc3cccc(C(=O)O)c3)C(=O)c3ccccc32)cc1	-5.91*	i	.	.	41.1%*	2.51*
Cc1ccc(CNCC(O)(c2ccccc2)c2ccccc2)cc1	i	i	.	.	.	.
Cc1sc2ncnc(N(C)Cc3ccco3)c2c1C	-5.1*	i	-1.8	-1.71	i	i
Oc1c(Br)cc(Br)cc1C=Nc1cccnc1	-7.85*	i	.	.	61.6%*	i
COc1ccc(C(=O)N2CCCCCC2)cc1OC1CCN(C(C)C)CC1	-5*	i	.	.	44.8%*	i
O=[N+]([O-])c1ccc(SCCc2ccccn2)cc1	-6.52*	i	15.5	-0.21	53.0%*	i
COc1ccc(CC(=O)N2CCc3cc(OC)c(OC)cc3C2C)c(OC)c1 (stereo unspecified)	-12.1*	i	.	.	i	i
O=C1c2cccnc2-c2ncccc21	i	i	-0.6	-0.908	.	.
OCCSc1nc(-c2ccccc2)nc2ccc(F)cc12	i	i	-0.6	2.72	.	.
CC(C)C(=O)Nc1nc2cc3c(cc2s1)OCO3	i	i	1.9	.	.	.
O=C(NCCCCc1ccccc1)c1cccc([N+](=O)[O-])c1	i	i	14.2	-2.84	.	.
Cc1ccc(N=CC2=C(O)CC(c3ccc(Cl)cc3)CC2=O)cc1 (stereo unspecified)	i	i	.	0.285	.	.
COc1ccc(C(=O)NCc2cnn(C)c2C)cc1OC1CCN(C(C)C)CC1	-11.4*	i	.	.	11.9%*	i
CC1(c2ccccc2)CC(C)(C)N2C(=O)C(=O)c3cccc1c32 (stereo unspecified)	-5.31*	i	-2.0	-0.615	i	i
O=C(CSc1nnc(-c2ccco2)n1Cc1ccco1)NCc1ccccc1	-5.12*	i	-3.0	-0.747	i	i
COc1ccc(CN2CCN(Cc3ccon3)CC2CCO)c(C)c1C (stereo unspecified)	i	i	-6.9	-0.474	.	.
COc1cccc(CCNC(=O)c2ccc(OC)c(OC3CCN(C(C)C)CC3)c2)c1	-13.4*	i	.	.	12.0%*	i
O=S(=O)(c1ccc(Cl)s1)N1CCN(CCc2ccccc2)CC1	i	i	.	.	.	.
O=C(Nc1ccc(F)cc1)N1CCN(CCc2ccccc2)CC1	-5.4*	i	.	-2.66	68.8%*	i
COc1ccc(C(C(=O)NC2CCCCC2)N(C(=O)c2ccco2)c2ccccc2C(C)=O)cc1OC (stereo unspecified)	-5.15*	i	.	.	70.9%*	i
SMILES	CHT inh	CHT PAM	Rad51 HR inh	KCC2 mod	CHT block conf	HEK293 MPD ctr
CC(C(=O)Nc1sc2c(c1C#N)CCCCC2)N1C(=O)c2ccccc2C1=O (stereo unspecified)	i	i	.	-0.846	.	.
COc1ccc(C)cc1NC(=O)CN1CCN(c2ccccc2F)CC1	-4.99*	i	0.3	-0.0789	i	i
N#Cc1cc(Sc2ccccn2)c(Sc2ccccn2)cc1C#N	i	i	3.2	0.0837	.	.
Cc1cc(C)c(NC(=O)CCCCCNC2CCCCC2)c(C)c1	-5.23*	i	.	.	7.1%*	i
Nc1ccc(N=Nc2ccccc2)c(N)n1	i	i	-1.5	-0.473	.	.
CC(=O)c1ccc(S(=O)(=O)N(C)C(C)CCc2ccco2)cc1 (stereo unspecified)	-5.65*	i	.	.	70.9%*	i
C=CCNC(=S)Nc1c(N)n(C)c(=O)n(C)c1=O	i	i	21.3	-0.342	.	.
COc1ccccc1NC(=O)Nc1ccc(CC#N)cc1	i	i	6.6	-0.532	.	.
Cc1csc(NC(=O)CSc2nnc(CCNC(=O)c3cccs3)n2C)n1	i	i	-3.0	0.0298	.	.
COc1ccc(-c2ccc(-c3noc(-c4ccccc4OC)n3)c(OC)n2)cc1	-5.03*	i	2.3	0.121	i	i
Cc1[nH]nc2c1-c1nc3ccccc3nc1C(C)(C)C2	-4.97*	i	-2.6	-0.594	i	i
Cc1ccsc1/C=N/NC(=O)c1ccc2ccccc2c1	i	i	.	.	.	.
CC1CCN(Cc2c(C#N)c3ccccc3n2C)CC1	i	i	0.1	-1.65	.	.
O=C(Nc1ccc2c(c1)OCO2)Nc1ccc2c(c1)OCO2	i	i	-3.0	-0.0415	.	.
O=C(N/N=C/c1cccs1)c1cccc(S(=O)(=O)Nc2ccc(Cl)cc2)c1	-5.52*	i	-15.0	-0.0692	i	i
Cn1c(-c2ccc(F)cc2)cnc1NCc1ccccc1	-5.03*	i	1.5	-0.128	i	i
COc1ccc(NC(=O)C(OC(=O)c2cnccn2)c2ccccc2)cc1Cl (stereo unspecified)	i	i	.	.	.	.
COc1ccc(C)cc1NC(=O)CNC(C)C(=O)Nc1ccc(C(C)=O)cc1 (stereo unspecified)	i	i	.	.	.	.
CC(C)(C)OC(=O)NCCc1nnc(SCc2ccc(Cl)cc2)o1	-6.15*	i	3.8	-0.0238	65.2%*	i
COc1ccc2cc(S(=O)(=O)N3CCCC3)ccc2c1	i	i	.	.	.	.
COc1ccc(NC(=S)NNC(=O)c2ccccc2OC(F)F)cc1	i	i	-7.5	0.0405	.	.
O=C1c2oc3ccccc3c(=O)c2C(c2cccc(O)c2)N1CCCN1CCOCC1 (stereo unspecified)	i	i	-0.5	.	.	.
